Results as given in ChEMBL document CHEMBL4387724, “2-Pyridineformamide N(4)-ring incorporated thiosemicarbazones inhibit MCF-7 cells by inhibiting JNK pathway” (Bioorg Med Chem Lett, 2019).

Tests used:
[1] = tested on: MCF7; assay: Cytotoxicity against human MCF7 cells assessed as reduction in cell growth at 30 uM incubated for 72 hrs by MTT assay relative to control; type: functional; conditions: MCF7, 72 h, read-out: GI
[2] = tested on: A-431; assay: Cytotoxicity against human A431 cells assessed as reduction in cell growth at 30 uM incubated for 72 hrs by MTT assay relative to control; type: functional; conditions: A-431, 72 h, read-out: GI
[3] = tested on: MCF7; assay: Cytotoxicity against human MCF7 cells assessed as reduction in cell growth at 100 uM incubated for 72 hrs by MTT assay relative to control; type: functional; conditions: MCF7, 72 h, read-out: GI
In short: (§1)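 Cells grown in DMEM with 10% FBS and penicillin-streptomycin at 37 °C, 5% CO2, seeded at 3000 cells/well and attached overnight. Screening series given at 1, 3, 10, 100 μM; follow-up agent at 100 nM–3 μM; both 72 h, with 0.1% DMSO vehicle. MTT (5 mg/mL stock) added for 3 h at 37 °C, formazan dissolved in DMSO, absorbance read at 570 nm. Viability expressed as % of DMSO-treated wells from replicates.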

[4] = tested on: HeLa; assay: Cytotoxicity against human HeLa cells assessed as reduction in cell growth at 10 uM incubated for 72 hrs by MTT assay relative to control; type: functional; conditions: read-out: GI; in short: as §1
[5] = tested on: MCF7; assay: Cytotoxicity against human MCF7 cells assessed as reduction in cell growth at 1 uM incubated for 72 hrs by MTT assay relative to control; type: functional; conditions: MCF7, 72 h, read-out: GI; in short: as §1
[6] = tested on: A-375; assay: Cytotoxicity against human A375 cells assessed as reduction in cell growth at 100 uM incubated for 72 hrs by MTT assay relative to control; type: functional; conditions: A-375, 72 h, read-out: GI; in short: as §1
[7] = tested on: HeLa; assay: Cytotoxicity against human HeLa cells assessed as reduction in cell growth at 30 uM incubated for 72 hrs by MTT assay relative to control; type: functional; conditions: read-out: GI
[8] = tested on: HeLa; assay: Cytotoxicity against human HeLa cells assessed as reduction in cell growth at 3 uM incubated for 72 hrs by MTT assay relative to control; type: functional; conditions: read-out: GI; in short: as §1
[9] = tested on: MCF7; assay: Cytotoxicity against human MCF7 cells assessed as reduction in cell growth at 3 uM incubated for 72 hrs by MTT assay relative to control; type: functional; conditions: MCF7, 72 h, read-out: GI; in short: as §1
[10] = tested on: A-375; assay: Cytotoxicity against human A375 cells assessed as reduction in cell growth at 1 uM incubated for 72 hrs by MTT assay relative to control; type: functional; conditions: A-375, 72 h, read-out: GI; in short: as §1
[11] = tested on: HeLa; assay: Cytotoxicity against human HeLa cells assessed as reduction in cell growth at 1 uM incubated for 72 hrs by MTT assay relative to control; type: functional; conditions: read-out: GI; in short: as §1
[12] = tested on: A-375; assay: Cytotoxicity against human A375 cells assessed as reduction in cell growth at 30 uM incubated for 72 hrs by MTT assay relative to control; type: functional; conditions: A-375, 72 h, read-out: GI
[13] = tested on: A-431; assay: Cytotoxicity against human A431 cells assessed as reduction in cell growth at 3 uM incubated for 72 hrs by MTT assay relative to control; type: functional; conditions: A-431, 72 h, read-out: GI; in short: as §1
[14] = tested on: A-431; assay: Cytotoxicity against human A431 cells assessed as reduction in cell growth at 100 uM incubated for 72 hrs by MTT assay relative to control; type: functional; conditions: A-431, 72 h, read-out: GI; in short: as §1
[15] = tested on: HeLa; assay: Cytotoxicity against human HeLa cells assessed as reduction in cell growth incubated for 72 hrs by MTT assay; type: functional, cell-based; in short: as §1
[16] = tested on: MCF7; assay: Cytotoxicity against human MCF7 cells assessed as reduction in cell growth incubated for 72 hrs by MTT assay; type: functional, cell-based; conditions: MCF7, 72 h; in short: as §1
[17] = tested on: A-431; assay: Cytotoxicity against human A431 cells assessed as reduction in cell growth incubated for 72 hrs by MTT assay; type: functional, cell-based; conditions: A-431, 72 h; in short: as §1
[18] = tested on: A-375; assay: Cytotoxicity against human A375 cells assessed as reduction in cell growth incubated for 72 hrs by MTT assay; type: functional, cell-based; conditions: A-375, 72 h; in short: as §1
[19] = tested on: MCF7; assay: Cytotoxicity against human MCF7 cells assessed as reduction in cell growth at 10 uM incubated for 72 hrs by MTT assay relative to control; type: functional; conditions: MCF7, 72 h, read-out: GI; in short: as §1
[20] = tested on: A-375; assay: Cytotoxicity against human A375 cells assessed as reduction in cell growth at 3 uM incubated for 72 hrs by MTT assay relative to control; type: functional; conditions: A-375, 72 h, read-out: GI; in short: as §1
[21] = tested on: HeLa; assay: Cytotoxicity against human HeLa cells assessed as reduction in cell growth at 100 uM incubated for 72 hrs by MTT assay relative to control; type: functional; conditions: read-out: GI; in short: as §1
[22] = tested on: A-431; assay: Cytotoxicity against human A431 cells assessed as reduction in cell growth at 10 uM incubated for 72 hrs by MTT assay relative to control; type: functional; conditions: A-431, 72 h, read-out: GI; in short: as §1
[23] = tested on: A-375; assay: Cytotoxicity against human A375 cells assessed as reduction in cell growth at 10 uM incubated for 72 hrs by MTT assay relative to control; type: functional; conditions: A-375, 72 h, read-out: GI; in short: as §1
[24] = tested on: A-431; assay: Cytotoxicity against human A431 cells assessed as reduction in cell growth at 1 uM incubated for 72 hrs by MTT assay relative to control; type: functional; conditions: A-431, 72 h, read-out: GI; in short: as §1

SMILES | inhibition of growth at 30 µM [1] [%] | inhibition of growth at 30 µM [2] [%] | inhibition of growth at 100 µM [3] [%] | inhibition of growth at 10 µM [4] [%] | inhibition of growth at 1 µM [5] [%] | inhibition of growth at 100 µM [6] [%] | inhibition of growth at 30 µM [7] [%] | inhibition of growth at 3 µM [8] [%] | inhibition of growth at 3 µM [9] [%] | inhibition of growth at 1 µM [10] [%] | inhibition of growth at 1 µM [11] [%] | inhibition of growth at 30 µM [12] [%] | inhibition of growth at 3 µM [13] [%] | inhibition of growth at 100 µM [14] [%] | IC50 [15] [µM] | IC50 [16] [µM] | IC50 [17] [µM] | IC50 [18] [µM] | inhibition of growth at 10 µM [19] [%] | inhibition of growth at 3 µM [20] [%] | also measured
Cc1cccc(/C(N)=N/NC(=S)N2CCCCCC2)n1 | 38.8 | 63.5 | 70.2 | 71.7 | 6.3 | 80.9 | 81.2 | 63.6 | 15.7 | 39.6 | 49.5 | 70.3 | 44.1 | 76.7 | 1 | 54.7 | 14.7 | 1.8 | 21.5 | 64.5 | inhibition of growth at 100 µM [21]: 82.7%; inhibition of growth at 10 µM [22]: 45.8%; inhibition of growth at 10 µM [23]: 79.9%; inhibition of growth at 1 µM [24]: 42.8%
Cc1cccc(/C(N)=N/NC(=S)N2CCOCC2)n1 | 57.8 | 80 | 74.7 | 85.4 | 11.7 | 83.8 | 86.9 | 65.7 | 21.6 | 30.2 | 25.7 | 74.3 | 45.8 | 84.8 | 2.2 | 21.5 | 4.3 | 14 | 39.1 | 34.7 | inhibition of growth at 100 µM [21]: 82.4%; inhibition of growth at 10 µM [22]: 68.1%; inhibition of growth at 10 µM [23]: 43.6%; inhibition of growth at 1 µM [24]: 47.2%
Cc1ccnc(/C(N)=N/NC(=S)N2CCOCC2)c1 | 8.16 | 74.6 | 12.8 | 49.1 | 1.22 | 90.6 | 45.2 | 44.7 | 5.07 | 43.2 | 39.1 | 87.4 | 35.5 | 82.8 | 38.5 | > 100 | 6.8 | 1.6 | 6.86 | 66.6 | inhibition of growth at 100 µM [21]: 82.7%; inhibition of growth at 10 µM [22]: 62%; inhibition of growth at 10 µM [23]: 86%; inhibition of growth at 1 µM [24]: 33.6%
Cc1cccc(/C(N)=N/NC(=S)N2CCN(c3ccccn3)CC2)n1 | 36 | 57.4 | 49.8 | 72.8 | 8.5 | 83.8 | 86.3 | 72.7 | 27.1 | 58.4 | 51.8 | 74.8 | 34.3 | 78.9 | 0.9 | > 100 | 19.6 | 0.85 | 20.8 | 61.8 | inhibition of growth at 100 µM [21]: 86.3%; inhibition of growth at 10 µM [22]: 43%; inhibition of growth at 10 µM [23]: 63.3%; inhibition of growth at 1 µM [24]: 9.2%
Cc1ccnc(/C(N)=N/NC(=S)N2CCCCC2)c1 | 61.7 | 62.8 | 80.1 | 62.1 | 21.2 | 85.6 | 69.1 | 23.9 | 29.4 | 33.5 | 15.3 | 80 | 36.5 | 77.6 | 7.7 | 18.8 | 18.9 | 1.9 | 40.7 | 69.5 | inhibition of growth at 100 µM [21]: 70.8%; inhibition of growth at 10 µM [22]: 39.7%; inhibition of growth at 10 µM [23]: 81.2%; inhibition of growth at 1 µM [24]: 31.1%
N/C(=N\NC(=S)N1CCCCCC1)c1ccc(F)cn1 | 68.2 | 81.3 | 79 | 83.2 | 16.8 | 85.7 | 84.5 | 65.1 | 24.3 | 51.8 | 50 | 80 | 62.4 | 83.5 | 0.9 | 21.1 | 1 | 0.96 | 26.8 | 66.6 | inhibition of growth at 100 µM [21]: 85.6%; inhibition of growth at 10 µM [22]: 64.4%; inhibition of growth at 10 µM [23]: 72.2%; inhibition of growth at 1 µM [24]: 50.3%
Cc1ccnc(/C(N)=N/NC(=S)N2CCSCC2)c1 | 74.2 | 75.3 | 76.8 | 39.2 | 3.89 | 89.9 | 78.3 | 40.4 | 33.8 | 47.7 | 41.1 | 84.9 | 34.7 | 79.6 | 15.5 | 6.9 | 7.2 | 1.2 | 62.5 | 67.2 | inhibition of growth at 100 µM [21]: 91.6%; inhibition of growth at 10 µM [22]: 60%; inhibition of growth at 10 µM [23]: 74.5%; inhibition of growth at 1 µM [24]: 34.6%
Cc1ccnc(/C(N)=N/NC(=S)N2CCN(c3ccccn3)CC2)c1 | 63.8 | 65.7 | 63.4 | 49.2 | 21 | 81 | 77 | 42.5 | 32.8 | 64.4 | 40.4 | 79.4 | 34.7 | 75.5 | 10.5 | 12.3 | 15.5 | 0.78 | 32.1 | 74.8 | inhibition of growth at 100 µM [21]: 85.6%; inhibition of growth at 10 µM [22]: 44%; inhibition of growth at 10 µM [23]: 76%; inhibition of growth at 1 µM [24]: 28.9%
N/C(=N\NC(=S)N1CCN(c2ccccn2)CC1)c1ccc(F)cn1 | 58.6 | 62.3 | 74.3 | 80 | 13.4 | 76.2 | 87 | 77.3 | 27.1 | 49.3 | 22.5 | 73.2 | 43 | 77.1 | 2 | 22 | 13.4 | 1.4 | 35.8 | 53.1 | inhibition of growth at 100 µM [21]: 83%; inhibition of growth at 10 µM [22]: 47.4%; inhibition of growth at 10 µM [23]: 56.8%; inhibition of growth at 1 µM [24]: 31.1%
